Article PMC10962727 (PNAS Nexus, 2024)
Blank lines part the entries; values can stand above or below the compound they belong to.

How the values were obtained:
EGFR = EGFR (Homo sapiens, UniProt P00533); assay: EGFR inhibition; type: biochemical
MST1 [1] = target: T1, MST1 (Homo sapiens, UniProt Q13043); assay: MST1 inhibition; type: biochemical; conditions: vs neratinib
T1 sequence (Q13043 1-487): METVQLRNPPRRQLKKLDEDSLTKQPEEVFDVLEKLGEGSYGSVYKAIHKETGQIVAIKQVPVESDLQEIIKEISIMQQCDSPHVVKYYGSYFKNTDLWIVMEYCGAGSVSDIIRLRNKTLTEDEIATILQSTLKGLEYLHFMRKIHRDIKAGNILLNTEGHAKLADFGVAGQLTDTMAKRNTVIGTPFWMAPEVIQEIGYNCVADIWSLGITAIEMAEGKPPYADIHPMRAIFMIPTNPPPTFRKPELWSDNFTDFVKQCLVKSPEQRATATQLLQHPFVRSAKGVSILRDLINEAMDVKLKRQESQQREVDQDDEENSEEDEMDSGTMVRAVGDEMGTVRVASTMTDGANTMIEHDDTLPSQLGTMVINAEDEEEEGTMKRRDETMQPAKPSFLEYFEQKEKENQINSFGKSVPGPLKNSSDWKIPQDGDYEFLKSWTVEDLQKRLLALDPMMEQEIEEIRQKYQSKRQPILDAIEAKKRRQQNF

Pharmacokinetics in mice = type: in vivo; conditions: female, CD1, mouse, plasma, po, 20 mg/kg
Summary of the method: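 Female CD1 mice and male beagle dogs received test compound orally in 0.5% methylcellulose:0.5% Tween-80 or intravenously in saline, both at 5 mL/kg. After oral dosing, plasma concentrations were measured at 30 min, 1 h, 3 h, 8 h and 24 h.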

MST1 [2] = target: T1, MST1; conditions: high-throughput MST1 inhibition screen ref 16, 17; cited from earlier work
MST1/2 = conditions: cited from earlier work

EGFR, sequence (P00533 25-1210): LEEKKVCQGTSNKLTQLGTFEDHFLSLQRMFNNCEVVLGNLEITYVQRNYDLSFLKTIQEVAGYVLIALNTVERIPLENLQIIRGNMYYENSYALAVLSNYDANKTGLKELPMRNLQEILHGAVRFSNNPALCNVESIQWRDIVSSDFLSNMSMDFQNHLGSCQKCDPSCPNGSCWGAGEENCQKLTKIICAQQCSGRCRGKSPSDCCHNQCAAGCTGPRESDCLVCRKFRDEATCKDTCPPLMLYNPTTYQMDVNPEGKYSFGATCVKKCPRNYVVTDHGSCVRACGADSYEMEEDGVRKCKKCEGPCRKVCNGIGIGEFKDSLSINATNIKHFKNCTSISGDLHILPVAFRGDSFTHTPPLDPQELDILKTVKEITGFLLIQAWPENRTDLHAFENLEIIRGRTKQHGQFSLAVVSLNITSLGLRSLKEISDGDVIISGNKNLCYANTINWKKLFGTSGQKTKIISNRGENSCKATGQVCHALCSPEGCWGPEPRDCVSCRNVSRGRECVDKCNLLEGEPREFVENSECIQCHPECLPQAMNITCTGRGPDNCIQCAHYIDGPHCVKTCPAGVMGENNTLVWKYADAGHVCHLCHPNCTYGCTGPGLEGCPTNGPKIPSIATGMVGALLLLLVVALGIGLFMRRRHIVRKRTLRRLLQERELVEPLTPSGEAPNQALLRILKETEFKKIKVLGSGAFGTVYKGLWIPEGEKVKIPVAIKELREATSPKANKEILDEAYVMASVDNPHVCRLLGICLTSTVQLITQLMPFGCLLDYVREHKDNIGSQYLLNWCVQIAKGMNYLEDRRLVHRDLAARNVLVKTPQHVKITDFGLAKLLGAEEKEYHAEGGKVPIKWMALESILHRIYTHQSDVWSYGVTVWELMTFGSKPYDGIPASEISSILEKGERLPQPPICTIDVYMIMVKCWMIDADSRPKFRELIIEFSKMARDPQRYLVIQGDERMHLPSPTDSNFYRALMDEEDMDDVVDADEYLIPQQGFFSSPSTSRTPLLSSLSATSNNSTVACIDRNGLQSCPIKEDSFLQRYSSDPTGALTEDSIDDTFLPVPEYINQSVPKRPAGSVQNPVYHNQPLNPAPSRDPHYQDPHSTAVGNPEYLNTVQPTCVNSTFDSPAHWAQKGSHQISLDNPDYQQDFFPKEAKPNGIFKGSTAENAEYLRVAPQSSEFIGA

Compound: CCOc1cc2ncc(C#N)c(Nc3ccc(OCc4ccccn4)c(Cl)c3)c2cc1NC(=O)CCCN(C)C [mBNB885]
- fold reduction in potency toward EGFR / EGFR inhibition (EGFR; compared with preceding/parent compound): 5 fold
- IC50 (EGFR; read-out: EGFR IC50): 1.42 nM
- MST1 activity (in words) (MST1 [1]): preserved MST1 activity

- AUC(0-t) (Pharmacokinetics in mice): 3120 ng·h/mL
- Cmax (Pharmacokinetics in mice): 342 ± 152 ng/mL
- MRT (Pharmacokinetics in mice): 5.4 ± 1.3 h
- Tmax (Pharmacokinetics in mice): 4 ± 3 h
Compound: CCOc1cc2ncc(C#N)c(Nc3ccc(OCc4ccccn4)c(Cl)c3)c2cc1NC(=O)/C=C/CN(C)C [Neratinib]
- MST1 inhibitory activity (in words) (MST1 [2]): high MST1 inhibitory activity

Compound: XMU-MP-1
- MST1/2 inhibition (in words) (MST1/2): selective MST1/2 inhibition
